Test system: PepTSt
Test: Kinetics of proton-driven glycylsarcosine uptake in PepTSt proteoliposomes
Format: biochemical, Streptococcus thermophilus
Conditions: proton-driven proteoliposome uptake, pH 6.5
Method in brief: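 PepTSt proteoliposomes (1:40 protein:lipid, extruded 400 nm) loaded with 20 mM KPi pH 6.50, 100 mM K acetate, 2 mM MgSO4. Diluted 1:50 into 20 mM NaPIPES […], 2 mM MgSO4, 10 μM valinomycin, giving an inside-negative potential that drives H+/peptide uptake. 3H peptide added at varying concentrations, 25°C. Quenched with ice-cold LiCl, filtered, counted, and converted to molar amounts via standard curves.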

For glycylsarcosine, the “maximal rate of uptake, Vmax” value was 631 nmol min^−1 mg^−1 PepTSt.

Reference: paper PMC3419923 (The EMBO Journal, 2012)
